Data published in ChEMBL document CHEMBL2396524, “Design, synthesis and biological evaluation of enzymatically cleavable NSAIDs prodrugs derived from self-immolative dendritic scaffolds for the treatment of inflammatory diseases” (Bioorg Med Chem, 2013).

Assays:
[1] = Chemical stability of the compound in phosphate buffer at pH 7 assessed as compound remaining at 0.1 uM after 48 hrs by RP-HPLC analysis; format: physicochemical; conditions: read-out: Stability
Summary of the method: (§1)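 Conjugates at 0.1 µM were incubated at 37 °C in 20 mM phosphate buffer at pH 2.0, 7.0 or 8.0. Intact conjugate was measured by RP-HPLC: RP18 column, methanol/0.05 mol/l KH2PO4 pH 3.0 (60:40), 1.0 ml/min, UV 256 nm, 25 °C. Results are % remaining, mean ± SD.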

[2] = Chemical stability of the compound in phosphate buffer at pH 8 assessed as compound remaining at 0.1 uM after 48 hrs by RP-HPLC analysis; format: physicochemical; conditions: read-out: Stability; summary of the method: as §1
[3] = Chemical stability of the compound in phosphate buffer at pH 2 assessed as compound remaining at 0.1 uM after 48 hrs by RP-HPLC analysis; format: physicochemical; conditions: read-out: Stability; summary of the method: as §1
Mus musculus [4] = test: Antiinflammatory activity in Kunming mouse assessed as inhibition of xylene-induced auricle tumefaction at 25 uM/kg, tid qd for 5 days relative to control; format: functional
Summary of the method: (§2)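 Male Kunming mice (18–22 g), 10 per group, with 0.9% NaCl as the blank group. Dosing was once daily for 5 days (table footnote); the methods say t.i.d. Drug was given at molar equivalence to naproxen. 1 h after the last dose, a 7 mm xylene-soaked filter was held on the right ear for 30 s. Mice were killed 30 min later and 7 mm ear discs punched. Inhibition % = (1 − a/b)×100.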

Mus musculus [5] = test: Gastrointestinal toxicity in Kunming mouse assessed as ulcer index at 200 mg/kg, po after 4 hrs; format: organism-based; design: dose 200 mg/kg, route oral; conditions: in vivo
Summary of the method: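 Kunming mice of either sex (18–22 g), 10 per group, were fasted 24 h. A 200 mg/kg oral dose was given as a suspension in 1% methylcellulose, and mice were killed after 4 h. Stomachs were fixed 30 min in 10% formaldehyde, opened along the greater curvature and lesion lengths measured under magnification. UI = summed lesion length (mm) per group divided by 10 animals.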

[6] = Chemical stability of the compound in phosphate buffer at pH 2 assessed as compound remaining at 0.1 uM after 240 hrs by RP-HPLC analysis; format: physicochemical; conditions: read-out: Stability; summary of the method: as §1
[7] = Chemical stability of the compound in phosphate buffer at pH 8 assessed as compound remaining at 0.1 uM after 240 hrs by RP-HPLC analysis; format: physicochemical; conditions: read-out: Stability; summary of the method: as §1
HEK293 = test: Cytotoxicity against HEK293 cells assessed as cell viability at 2 to 32 ug/ml after 24 hrs by MTT assay; format: cell-based; conditions: human, hek293, 24 h
Summary of the method: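 HEK293 cells were seeded at 2500/well and grown 24 h before compound exposure. The figure legend gives 24 h exposure; the methods give 48 h. MTT (5 mg/ml) was then added for 2.5 h at 37 °C. Formazan was dissolved in DMSO and read at 570 nm. Viability is % of control cells, mean ± SD, n = 3.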

[8] = Chemical stability of the compound in phosphate buffer at pH 7 assessed as compound remaining at 0.1 uM after 240 hrs by RP-HPLC analysis; format: physicochemical; conditions: read-out: Stability; summary of the method: as §1
Mus musculus [9] = test: Antiinflammatory activity in Kunming mouse assessed as inhibition of xylene-induced auricle tumefaction at 22.2 uM/kg, tid qd for 5 days relative to control; format: functional; summary of the method: as §2

Compound | remaining at 48 h, 0.1 µM [1] | remaining at 48 h, 0.1 µM [2] | remaining at 48 h, 0.1 µM [3] | inhibition (INH) (Mus musculus [4]) | UI (Mus musculus [5]) | remaining at 240 h, 0.1 µM [6] | remaining at 240 h, 0.1 µM [7] | Activity (HEK293) | remaining at 240 h, 0.1 µM [8] | inhibition (INH) (Mus musculus [9])
COc1ccc2cc(C(C)C(=O)OCCN(CCOC(=O)C(C)c3ccc4cc(OC)ccc4c3)CCC(=O)OCCN(CCOC(=O)CCN(CCOC(=O)C(C)c3ccc4cc(OC)ccc4c3)CCOC(=O)C(C)c3ccc4cc(OC)ccc4c3)CCC(=O)OCCN(CCOC(=O)CCN(CCOC(=O)CCN(CCOC(=O)C(C)c3ccc4cc(OC)ccc4c3)CCOC(=O)C(C)c3ccc4cc(OC)ccc4c3)CCOC(=O)CCN(CCOC(=O)C(C)c3ccc4cc(OC)ccc4c3)CCOC(=O)C(C)c3ccc4cc(OC)ccc4c3)CCC(=O)OCc3ccccc3)ccc2c1 (centres undefined) | 96.2% | 97.3% | 95.7% | 39.62% | 6.93 | 72.3% | 79.4% | Non-toxic | 95.9% | –
COc1ccc2cc([C@H](C)C(=O)O)ccc2c1 [NAPROXEN] | – | – | – | – | 8.26 | – | – | Non-toxic | – | –
COc1ccc2cc(C(C)C(=O)NCCCCC(NC(=O)C(C)c3ccc4cc(OC)ccc4c3)C(=O)NCCCCC(NC(=O)C(CCCCNC(=O)C(C)c3ccc4cc(OC)ccc4c3)NC(=O)C(C)c3ccc4cc(OC)ccc4c3)C(=O)NCCCCC(NC(=O)C(CCCCNC(=O)C(CCCCNC(=O)C(C)c3ccc4cc(OC)ccc4c3)NC(=O)C(C)c3ccc4cc(OC)ccc4c3)NC(=O)C(CCCCNC(=O)C(C)c3ccc4cc(OC)ccc4c3)NC(=O)C(C)c3ccc4cc(OC)ccc4c3)C(=O)OCc3ccccc3)ccc2c1 (centres undefined) | 97.6% | 91.2% | 97.1% | 48.18% | 6.21 | 93.1% | 89.4% | Non-toxic | 96.1% | –
COc1ccc2cc(C(C)C(=O)OCC(COC(=O)C(C)c3ccc4cc(OC)ccc4c3)(COC(=O)C(C)c3ccc4cc(OC)ccc4c3)NC(=O)CCC(=O)OCC(COC(=O)CCC(=O)NC(COC(=O)C(C)c3ccc4cc(OC)ccc4c3)(COC(=O)C(C)c3ccc4cc(OC)ccc4c3)COC(=O)C(C)c3ccc4cc(OC)ccc4c3)(COC(=O)CCC(=O)NC(COC(=O)C(C)c3ccc4cc(OC)ccc4c3)(COC(=O)C(C)c3ccc4cc(OC)ccc4c3)COC(=O)C(C)c3ccc4cc(OC)ccc4c3)NC(=O)OCc3ccccc3)ccc2c1 (centres undefined) | 99.1% | 94.5% | 97.2% | – | 5.94 | 89.9% | 79.4% | Non-toxic | 98.4% | 49.64%
